Results from ChEMBL document CHEMBL4130613, “Identification and Proposed Relative and Absolute Configurations of Niphimycins C-E from the Marine-Derived Streptomyces sp. IMB7-145 by Genomic Analysis” (J Nat Prod, 2018).
≈ marks a conversion by molar mass, not a printed value.

Legend:
[1] = tested on: Mycobacterium tuberculosis; test: Antibacterial activity against Mycobacterium tuberculosis isolate FJ05060 […] by agar dilution method; assay type: functional
Enterococcus faecium [2] = test: Antibacterial activity against vancomycin-resistant Enterococcus faecium ATCC 700221 after 18 hrs by agar dilution method; assay type: functional; conditions: ATCC 700221, 18 h
Pseudomonas aeruginosa [3] = test: Antibacterial activity against Pseudomonas aeruginosa PAO1 after 18 hrs by agar dilution method; assay type: functional; conditions: PAO1, 18 h
Klebsiella pneumoniae [4] = test: Antibacterial activity against extended-spectrum beta-lactamase-negative Klebsiella pneumoniae 7 after 18 hrs by agar dilution method; assay type: functional; conditions: Klebsiella pneumoniae, 7, 18 h
Providencia rettgeri = test: Antibacterial activity against Providencia rettgeri ATCC 31052 after 18 hrs by agar dilution method; assay type: functional; conditions: ATCC 31052, 18 h
[5] = tested on: Stenotrophomonas maltophilia; test: Antibacterial activity against Stenotrophomonas maltophilia ATCC 13636 after 18 hrs by agar dilution method; assay type: functional; conditions: ATCC 13636, 18 h
Enterococcus faecium [6] = test: Antibacterial activity against vancomycin-resistant Enterococcus faecium 12-1 after 18 hrs by agar dilution method; assay type: functional; conditions: 12-1, 18 h
Proteus vulgaris = test: Antibacterial activity against Proteus vulgaris ATCC 29905 after 18 hrs by agar dilution method; assay type: functional; conditions: ATCC 29905, 18 h
Klebsiella pneumoniae [7] = test: Antibacterial activity against extended-spectrum beta-lactamase-positive Klebsiella pneumoniae 12-8 after 18 hrs by agar dilution method; assay type: functional; conditions: 12-8, 18 h
HeLa = test: Cytotoxicity against human HeLa cells after 48 hrs by SRB assay; assay type: functional, cell-based
Summary of the method: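 HeLa human cervical carcinoma cells obtained from ATCC. Cytotoxicity was read by sulforhodamine B staining following an earlier published protocol, with doxorubicin hydrochloride as positive control. Values are reported as IC50.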

Escherichia coli [8] = test: Antibacterial activity against extended-spectrum beta-lactamase-negative Escherichia coli 12-14 after 18 hrs by agar dilution method; assay type: functional; conditions: 12-14, 18 h
Citrobacter freundii = test: Antibacterial activity against Citrobacter freundii ATCC 43864 after 18 hrs by agar dilution method; assay type: functional; conditions: ATCC 43864, 18 h
Proteus mirabilis = test: Antibacterial activity against Proteus mirabilis 12-6 after 18 hrs by agar dilution method; assay type: functional; conditions: 12-6, 18 h
[9] = tested on: Staphylococcus epidermidis; test: Antibacterial activity against methicillin-resistant Staphylococcus epidermidis 12-8 after 18 hrs by agar dilution method; assay type: functional; conditions: 12-8, 18 h
[10] = tested on: Mycobacterium tuberculosis; test: Antibacterial activity against Mycobacterium tuberculosis isolate FJ05349 […] by agar dilution method; assay type: functional
Escherichia coli [11] = test: Antibacterial activity against extended-spectrum beta-lactamase-negative Escherichia coli ATCC 25922 after 18 hrs by agar dilution method; assay type: functional; conditions: ATCC 25922, 18 h
Enterococcus faecalis [12] = test: Antibacterial activity against vancomycin-resistant Enterococcus faecalis 09-9 after 18 hrs by agar dilution method; assay type: functional; conditions: 09-9, 18 h
Serratia marcescens = test: Antibacterial activity against Serratia marcescens ATCC 21074 after 18 hrs by agar dilution method; assay type: functional; conditions: ATCC 21074, 18 h
Escherichia coli [13] = test: Antibacterial activity against extended-spectrum beta-lactamase-negative Escherichia coli 1515 after 18 hrs by agar dilution method; assay type: functional; conditions: Escherichia coli, 1515, 18 h
Staphylococcus aureus [14] = test: Antibacterial activity against methicillin-resistant Staphylococcus aureus ATCC 33591 after 18 hrs by agar dilution method; assay type: functional; conditions: ATCC 33591, 18 h
Enterobacter cloacae = test: Antibacterial activity against Enterobacter cloacae ATCC 43560 after 18 hrs by agar dilution method; assay type: functional; conditions: ATCC 43560, 18 h
Escherichia coli [15] = test: Antibacterial activity against extended-spectrum beta-lactamase-positive Escherichia coli 12-15 after 18 hrs by agar dilution method; assay type: functional; conditions: 12-15, 18 h
Pseudomonas aeruginosa [16] = test: Antibacterial activity against Pseudomonas aeruginosa 12-16 after 18 hrs by agar dilution method; assay type: functional; conditions: 12-16, 18 h
Klebsiella pneumoniae [17] = test: Antibacterial activity against NDM-1 positive Klebsiella pneumoniae ATCC BAA-2146 after 18 hrs by agar dilution method; assay type: functional; conditions: ATCC BAA-2146, 18 h
Klebsiella aerogenes = test: Antibacterial activity against Enterobacter aerogenes ATCC 13048 after 18 hrs by agar dilution method; assay type: functional; conditions: ATCC 13048, 18 h
Candida albicans = test: Antifungal activity against Candida albicans ATCC 10231 after 18 hrs by agar dilution method; assay type: functional; conditions: ATCC 10231, 18 h
Enterococcus faecalis [18] = test: Antibacterial activity against vancomycin-resistant Enterococcus faecalis ATCC 51299 after 18 hrs by agar dilution method; assay type: functional; conditions: ATCC 51299, 18 h
[19] = tested on: Acinetobacter calcoaceticus; test: Antibacterial activity against Acinetobacter calcoaceticus ATCC 19606 after 18 hrs by agar dilution method; assay type: functional; conditions: ATCC 19606, 18 h
Staphylococcus aureus [20] = test: Antibacterial activity against methicillin-resistant Staphylococcus aureus 12-33 after 18 hrs by agar dilution method; assay type: functional; conditions: 12-33, 18 h
Pseudomonas aeruginosa [21] = test: Antibacterial activity against Pseudomonas aeruginosa ATCC 27853 after 18 hrs by agar dilution method; assay type: functional; conditions: ATCC 27853, 18 h
[22] = tested on: Mycobacterium tuberculosis; test: Antibacterial activity against Mycobacterium tuberculosis H37Rv […] by agar dilution method; assay type: functional
Klebsiella pneumoniae [23] = test: Antibacterial activity against extended-spectrum beta-lactamase-positive Klebsiella pneumoniae ATCC 700603 after 18 hrs by agar dilution method; assay type: functional; conditions: Klebsiella pneumoniae, 700603, 18 h
Morganella morganii = test: Antibacterial activity against Morganella morganii ATCC 25830 after 18 hrs by agar dilution method; assay type: functional; conditions: ATCC 25830, 18 h
Klebsiella pneumoniae [24] = test: Antibacterial activity against extended-spectrum beta-lactamase-negative Klebsiella pneumoniae 12-4 after 18 hrs by agar dilution method; assay type: functional; conditions: 12-4, 18 h

CNC(=N)NCCC/C=C/CCC[C@H](C)C[C@H](C)[C@H]1OC(=O)[C@H](C)[C@H](O)/C=C/[C@H](C)[C@H](O)C[C@H](O)[C@H](C)[C@@H](O)CC[C@H](C)[C@H](O)C[C@]2(O)O[C@H](C[C@@H](O)C[C@H](OC(=O)CC(=O)O)C[C@@H](O)[C@H](C)[C@H](O)/C=C/C=C/[C@@H]1C)C[C@H](O)[C@H]2O
MIC [1]: 4 to 16 µg/mL (≈ 3.5 to 14 µM) | MIC (Enterococcus faecium [2]): 64 µg/mL (≈ 56 µM) | MIC (Pseudomonas aeruginosa [3]): > 64 µg/mL | MIC (Klebsiella pneumoniae [4]): > 64 µg/mL | MIC (Providencia rettgeri): > 64 µg/mL | MIC [5]: > 64 µg/mL | MIC (Enterococcus faecium [6]): 64 µg/mL (≈ 56 µM) | MIC (Proteus vulgaris): > 64 µg/mL | MIC (Klebsiella pneumoniae [7]): > 64 µg/mL | IC50 (HeLa): 3 to 9 µM | MIC (Escherichia coli [8]): > 64 µg/mL | MIC (Citrobacter freundii): > 64 µg/mL | MIC (Proteus mirabilis): > 64 µg/mL | MIC [9]: 4 to 32 µg/mL (≈ 3.5 to 28 µM) | MIC [10]: 4 to 16 µg/mL (≈ 3.5 to 14 µM) | MIC (Escherichia coli [11]): > 64 µg/mL | MIC (Enterococcus faecalis [12]): 64 µg/mL (≈ 56 µM) | MIC (Serratia marcescens): > 64 µg/mL | MIC (Escherichia coli [13]): > 64 µg/mL | MIC (Staphylococcus aureus [14]): 4 to 32 µg/mL (≈ 3.5 to 28 µM) | MIC (Enterobacter cloacae): > 64 µg/mL | MIC (Escherichia coli [15]): > 64 µg/mL | MIC (Pseudomonas aeruginosa [16]): > 64 µg/mL | MIC (Klebsiella pneumoniae [17]): > 64 µg/mL | MIC (Klebsiella aerogenes): > 64 µg/mL | MIC (Candida albicans): 8 to 32 µg/mL (≈ 7 to 28 µM) | MIC (Enterococcus faecalis [18]): 64 µg/mL (≈ 56 µM) | MIC [19]: > 64 µg/mL | MIC (Staphylococcus aureus [20]): 4 to 32 µg/mL (≈ 3.5 to 28 µM) | MIC (Pseudomonas aeruginosa [21]): > 64 µg/mL | MIC [22]: 4 µg/mL (≈ 3.5 µM) | MIC (Klebsiella pneumoniae [23]): > 64 µg/mL | MIC (Morganella morganii): > 64 µg/mL | MIC (Klebsiella pneumoniae [24]): > 64 µg/mL

CNC(=N)NCCC/C=C/CCC[C@H](C)C[C@H](C)[C@H]1OC(=O)[C@H](C)[C@H](O)/C=C/[C@H](C)[C@H](O)C[C@H](O)[C@H](C)[C@@H](O)CC[C@H](C)[C@H](O)C[C@]2(O)O[C@H](C[C@@H](OC(=O)CC(=O)O)C[C@H](O)C[C@@H](O)[C@H](C)[C@H](O)/C=C/C=C/[C@@H]1C)C[C@H](O)[C@H]2O
MIC [1]: 4 to 16 µg/mL (≈ 3.5 to 14 µM) | MIC (Enterococcus faecium [2]): 64 µg/mL (≈ 56 µM) | MIC (Pseudomonas aeruginosa [3]): > 64 µg/mL | MIC (Klebsiella pneumoniae [4]): > 64 µg/mL | MIC (Providencia rettgeri): > 64 µg/mL | MIC [5]: > 64 µg/mL | MIC (Enterococcus faecium [6]): 64 µg/mL (≈ 56 µM) | MIC (Proteus vulgaris): > 64 µg/mL | MIC (Klebsiella pneumoniae [7]): > 64 µg/mL | IC50 (HeLa): 3 to 9 µM | MIC (Escherichia coli [8]): > 64 µg/mL | MIC (Citrobacter freundii): > 64 µg/mL | MIC (Proteus mirabilis): > 64 µg/mL | MIC [9]: 4 to 32 µg/mL (≈ 3.5 to 28 µM) | MIC [10]: 4 to 16 µg/mL (≈ 3.5 to 14 µM) | MIC (Escherichia coli [11]): > 64 µg/mL | MIC (Enterococcus faecalis [12]): 64 µg/mL (≈ 56 µM) | MIC (Serratia marcescens): > 64 µg/mL | MIC (Escherichia coli [13]): > 64 µg/mL | MIC (Staphylococcus aureus [14]): 4 to 32 µg/mL (≈ 3.5 to 28 µM) | MIC (Enterobacter cloacae): > 64 µg/mL | MIC (Escherichia coli [15]): > 64 µg/mL | MIC (Pseudomonas aeruginosa [16]): > 64 µg/mL | MIC (Klebsiella pneumoniae [17]): > 64 µg/mL | MIC (Klebsiella aerogenes): > 64 µg/mL | MIC (Candida albicans): 8 to 32 µg/mL (≈ 7 to 28 µM) | MIC (Enterococcus faecalis [18]): 64 µg/mL (≈ 56 µM) | MIC [19]: > 64 µg/mL | MIC (Staphylococcus aureus [20]): 4 to 32 µg/mL (≈ 3.5 to 28 µM) | MIC (Pseudomonas aeruginosa [21]): > 64 µg/mL | MIC [22]: 4 µg/mL (≈ 3.5 µM) | MIC (Klebsiella pneumoniae [23]): > 64 µg/mL | MIC (Morganella morganii): > 64 µg/mL | MIC (Klebsiella pneumoniae [24]): > 64 µg/mL
